Experimental data: ChEMBL document CHEMBL4043298, “Discovery of a Potent (4 R,5 S)-4-Fluoro-5-methylproline Sulfonamide Transient Receptor Potential Ankyrin 1 Antagonist and Its Methylene Phosphate Prodrug Guided by Molecular Modeling” (J Med Chem, 2018)
≈ marks a conversion by molar mass, not a printed value.

Key:
[1] = Clearance in rat liver microsomes; type: ADME, microsome
Outline: (§1)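 Hepatic clearance predicted from human or rat liver microsome incubations.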

[2] = Lipophilicity, log D of the compound at pH 7.4; settings: buffer
[3] = Kinetic solubility of the compound; type: physicochemical; settings: read-out: Kinetic_solubility
[4] = target: Transient receptor potential cation channel subfamily A member 1 (Homo sapiens, UniProt O75762); assay: Inhibition of human TRPA1 expressed in HEK293 cells assessed as inhibition of cinnamaldehyde-induced Ca2+ influx preincubated for 20 mins followed by cinnamaldehyde induction by FLIPR assay; type: cell-based
Transient receptor potential cation channel subfamily A member 1 (Homo sapiens, UniProt O75762), sequence (O75762 whole entry): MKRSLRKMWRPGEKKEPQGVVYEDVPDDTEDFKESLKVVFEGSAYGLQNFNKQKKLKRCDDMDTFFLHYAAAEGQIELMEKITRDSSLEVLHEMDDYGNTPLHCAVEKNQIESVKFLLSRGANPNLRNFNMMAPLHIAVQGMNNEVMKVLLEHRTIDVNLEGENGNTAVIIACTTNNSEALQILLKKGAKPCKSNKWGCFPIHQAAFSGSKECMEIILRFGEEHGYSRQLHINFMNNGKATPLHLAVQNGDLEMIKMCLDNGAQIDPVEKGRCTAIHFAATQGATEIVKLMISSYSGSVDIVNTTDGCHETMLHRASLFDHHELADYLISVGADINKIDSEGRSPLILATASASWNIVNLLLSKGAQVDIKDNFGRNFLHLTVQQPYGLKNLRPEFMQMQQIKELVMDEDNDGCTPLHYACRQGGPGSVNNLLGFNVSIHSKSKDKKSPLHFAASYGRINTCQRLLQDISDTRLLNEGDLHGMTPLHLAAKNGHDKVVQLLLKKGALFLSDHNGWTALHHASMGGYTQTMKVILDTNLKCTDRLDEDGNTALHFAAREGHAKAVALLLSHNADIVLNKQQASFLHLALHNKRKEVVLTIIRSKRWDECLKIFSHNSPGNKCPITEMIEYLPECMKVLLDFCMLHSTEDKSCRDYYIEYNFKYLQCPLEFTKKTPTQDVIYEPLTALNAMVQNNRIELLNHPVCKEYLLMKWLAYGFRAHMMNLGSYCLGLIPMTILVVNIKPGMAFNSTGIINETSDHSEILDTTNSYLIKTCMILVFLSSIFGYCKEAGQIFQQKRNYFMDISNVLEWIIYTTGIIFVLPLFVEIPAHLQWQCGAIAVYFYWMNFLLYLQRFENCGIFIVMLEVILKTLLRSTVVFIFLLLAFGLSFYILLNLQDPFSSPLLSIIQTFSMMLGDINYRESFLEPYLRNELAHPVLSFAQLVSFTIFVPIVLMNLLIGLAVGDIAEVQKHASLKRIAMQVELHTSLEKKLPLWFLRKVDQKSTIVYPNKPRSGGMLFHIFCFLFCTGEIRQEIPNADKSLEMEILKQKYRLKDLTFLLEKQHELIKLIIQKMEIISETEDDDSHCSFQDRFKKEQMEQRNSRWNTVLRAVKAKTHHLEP

[5] = Clearance in human liver microsomes; type: ADME, microsome; outline: as §1
[6] = Protein binding in rat plasma; type: ADME, cell-free; settings: read-out: PPB (converted)
[7] = AUC (0 to 24 hrs) in rat at 100 mg/kg, po; type: ADME, organism-based; design: dose 100 mg/kg, time < 24 hr, route oral; settings: in vivo
Outline: (§2)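 Rat oral dose of 30 or 100 mg/kg given as an amorphous suspension. Solid was dissolved in DMSO and precipitated into aqueous MCT, giving a final 15% DMSO/85% MCT. Plasma exposure measured over 0–24 h. The target multiple is unbound Cmax divided by the rat TRPA1 IC50.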

[8] = target: Transient receptor potential cation channel subfamily A member 1 (Rattus norvegicus, UniProt Q6RI86); assay: Inhibition of rat TRPA1 expressed in HEK293 cells assessed as inhibition of cinnamaldehyde-induced Ca2+ influx preincubated for 20 mins followed by cinnamaldehyde induction by FLIPR assay; type: cell-based
Transient receptor potential cation channel subfamily A member 1 (Rattus norvegicus, UniProt Q6RI86), sequence (Q6RI86 whole entry): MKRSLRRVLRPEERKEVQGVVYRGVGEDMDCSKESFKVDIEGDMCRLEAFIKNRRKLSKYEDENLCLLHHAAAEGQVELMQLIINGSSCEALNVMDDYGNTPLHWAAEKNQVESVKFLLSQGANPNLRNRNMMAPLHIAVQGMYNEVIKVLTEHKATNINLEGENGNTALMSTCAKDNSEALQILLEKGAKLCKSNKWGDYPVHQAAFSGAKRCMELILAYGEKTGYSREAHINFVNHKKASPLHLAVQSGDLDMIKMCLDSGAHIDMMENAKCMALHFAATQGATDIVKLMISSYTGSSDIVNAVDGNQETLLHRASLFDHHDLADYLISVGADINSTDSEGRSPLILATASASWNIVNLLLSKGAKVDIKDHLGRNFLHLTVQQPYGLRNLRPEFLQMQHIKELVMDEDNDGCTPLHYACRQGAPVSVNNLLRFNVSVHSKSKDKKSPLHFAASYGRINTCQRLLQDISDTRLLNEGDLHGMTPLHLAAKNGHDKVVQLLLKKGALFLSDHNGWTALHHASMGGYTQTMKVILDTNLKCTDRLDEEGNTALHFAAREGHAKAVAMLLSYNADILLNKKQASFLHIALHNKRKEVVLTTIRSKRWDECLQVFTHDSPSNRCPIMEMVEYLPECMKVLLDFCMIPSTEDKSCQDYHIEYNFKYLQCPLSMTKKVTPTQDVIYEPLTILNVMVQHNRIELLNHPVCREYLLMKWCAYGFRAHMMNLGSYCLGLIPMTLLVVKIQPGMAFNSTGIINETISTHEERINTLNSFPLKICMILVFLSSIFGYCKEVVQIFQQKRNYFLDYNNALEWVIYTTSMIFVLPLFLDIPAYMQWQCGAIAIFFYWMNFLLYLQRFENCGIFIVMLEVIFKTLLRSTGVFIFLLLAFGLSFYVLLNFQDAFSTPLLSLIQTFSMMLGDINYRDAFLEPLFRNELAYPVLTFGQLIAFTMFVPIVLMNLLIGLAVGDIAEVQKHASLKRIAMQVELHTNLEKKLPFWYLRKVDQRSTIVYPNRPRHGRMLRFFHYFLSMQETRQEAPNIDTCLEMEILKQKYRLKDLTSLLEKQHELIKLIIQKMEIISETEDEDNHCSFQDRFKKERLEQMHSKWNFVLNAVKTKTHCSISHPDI

[9] = target: Transient receptor potential cation channel subfamily V member 1 (Homo sapiens, UniProt Q8NER1); assay: Inhibition of human TRPV1
Transient receptor potential cation channel subfamily V member 1, sequence (Q8NER1 whole entry): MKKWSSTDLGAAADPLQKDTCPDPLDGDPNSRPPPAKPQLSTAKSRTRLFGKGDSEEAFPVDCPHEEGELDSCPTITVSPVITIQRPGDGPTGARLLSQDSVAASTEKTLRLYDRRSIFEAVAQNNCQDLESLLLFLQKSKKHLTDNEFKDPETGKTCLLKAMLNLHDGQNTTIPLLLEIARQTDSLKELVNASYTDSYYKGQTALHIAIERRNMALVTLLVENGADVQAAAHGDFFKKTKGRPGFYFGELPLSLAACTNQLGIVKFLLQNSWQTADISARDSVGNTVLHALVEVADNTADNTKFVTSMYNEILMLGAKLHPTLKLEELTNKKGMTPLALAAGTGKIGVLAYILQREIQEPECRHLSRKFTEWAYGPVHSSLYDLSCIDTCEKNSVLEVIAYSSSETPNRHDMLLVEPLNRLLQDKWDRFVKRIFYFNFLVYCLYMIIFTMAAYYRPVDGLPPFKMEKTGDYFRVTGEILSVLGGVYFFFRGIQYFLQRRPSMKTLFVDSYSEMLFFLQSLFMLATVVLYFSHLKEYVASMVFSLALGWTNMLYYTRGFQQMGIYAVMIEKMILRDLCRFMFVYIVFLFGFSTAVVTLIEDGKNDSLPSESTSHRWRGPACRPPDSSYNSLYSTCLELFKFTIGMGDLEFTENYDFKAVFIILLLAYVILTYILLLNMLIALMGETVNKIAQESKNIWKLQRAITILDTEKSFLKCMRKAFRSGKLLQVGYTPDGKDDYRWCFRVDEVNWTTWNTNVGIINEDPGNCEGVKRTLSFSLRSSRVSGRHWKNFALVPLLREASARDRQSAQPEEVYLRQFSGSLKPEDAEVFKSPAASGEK

[10] = Protein binding in human plasma; type: ADME, cell-free; settings: read-out: PPB (converted)
Rattus norvegicus [11] = assay: Volume of distribution at steady state in rat at 1 mg/kg, iv; type: ADME, organism-based; settings: in vivo
[12] = Ratio of unbound Cmax in rat at 30 mg/kg, po to IC50 for rat TRPA1; outline: as §2
[13] = Cmax in rat at 30 mg/kg, po; type: ADME, organism-based; design: dose 30 mg/kg, route oral; settings: in vivo; outline: as §2
[14] = Cmax in rat at 1 mg/kg, po; type: ADME, organism-based; design: dose 1 mg/kg, route oral; settings: in vivo
Outline: (§3)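 Rat oral dose of 1 mg/kg in MCT vehicle (0.5% methylcellulose with 0.2% Tween 80 in water). Parent plasma exposure measured over 0–24 h. The target multiple is unbound Cmax divided by the rat TRPA1 IC50.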

[15] = AUC (0 to 24 hrs) in rat at 30 mg/kg, po; type: ADME, organism-based; design: dose 30 mg/kg, time < 24 hr, route oral; settings: in vivo; outline: as §2
[16] = target: Transient receptor potential cation channel subfamily M member 8 (Homo sapiens, UniProt Q7Z2W7); assay: Inhibition of human TRPM8
Rattus norvegicus [17] = assay: Half life in rat at 1 mg/kg, iv; type: ADME, organism-based; settings: in vivo
[18] = Cmax in rat at 100 mg/kg, po; type: ADME, organism-based; design: dose 100 mg/kg, route oral; settings: in vivo; outline: as §2
[19] = Ratio of unbound Cmax in rat at 100 mg/kg, po to IC50 for rat TRPA1; outline: as §2
hERG (KCNH2) = hERG (KCNH2) (Homo sapiens, UniProt Q12809); assay: Inhibition of human ERG at 10 uM by patch clamp assay relative to control
hERG (KCNH2), sequence (Q12809 whole entry): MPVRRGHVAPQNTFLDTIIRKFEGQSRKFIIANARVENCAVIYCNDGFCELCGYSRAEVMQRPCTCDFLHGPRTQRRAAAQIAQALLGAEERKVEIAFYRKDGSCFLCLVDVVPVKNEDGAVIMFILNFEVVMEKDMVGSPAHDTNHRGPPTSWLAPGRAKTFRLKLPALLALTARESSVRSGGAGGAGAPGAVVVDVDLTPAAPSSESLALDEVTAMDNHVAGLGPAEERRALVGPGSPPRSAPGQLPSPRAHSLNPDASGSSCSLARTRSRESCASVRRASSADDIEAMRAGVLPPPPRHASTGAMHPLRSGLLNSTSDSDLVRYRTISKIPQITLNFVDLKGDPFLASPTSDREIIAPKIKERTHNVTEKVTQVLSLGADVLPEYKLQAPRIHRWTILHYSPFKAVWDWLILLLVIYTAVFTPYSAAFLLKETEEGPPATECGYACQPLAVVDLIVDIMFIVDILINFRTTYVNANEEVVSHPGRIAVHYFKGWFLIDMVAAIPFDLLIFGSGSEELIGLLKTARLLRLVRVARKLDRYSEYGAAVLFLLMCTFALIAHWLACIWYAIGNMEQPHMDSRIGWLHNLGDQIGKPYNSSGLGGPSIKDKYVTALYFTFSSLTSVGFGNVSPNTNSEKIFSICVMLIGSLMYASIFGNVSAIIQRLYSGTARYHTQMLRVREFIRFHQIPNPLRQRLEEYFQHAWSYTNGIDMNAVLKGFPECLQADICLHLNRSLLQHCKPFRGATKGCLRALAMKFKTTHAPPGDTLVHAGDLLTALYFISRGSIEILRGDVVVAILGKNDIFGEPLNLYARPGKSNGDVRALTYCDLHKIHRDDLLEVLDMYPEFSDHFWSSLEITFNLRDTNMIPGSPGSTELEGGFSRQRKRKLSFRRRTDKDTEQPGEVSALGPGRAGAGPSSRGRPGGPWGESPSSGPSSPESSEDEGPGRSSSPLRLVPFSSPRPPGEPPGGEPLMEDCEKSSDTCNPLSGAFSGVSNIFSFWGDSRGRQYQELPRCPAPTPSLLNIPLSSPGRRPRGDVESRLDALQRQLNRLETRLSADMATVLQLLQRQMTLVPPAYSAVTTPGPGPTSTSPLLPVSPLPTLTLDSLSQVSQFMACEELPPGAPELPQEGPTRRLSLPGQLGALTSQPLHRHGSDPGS
Outline: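 hERG potassium channel inhibition measured by automated patch clamp at a single concentration of 10 μM.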

[20] = Ratio of unbound Cmax in rat at 1 mg/kg, po to IC50 for rat TRPA1; outline: as §3
[21] = Permeability across apical to basolateral side in MDCK cells; type: ADME, cell-based, Canis lupus familiaris; settings: dog, read-out: permeability
[22] = AUC (0 to 24 hrs) in rat at 1 mg/kg, po; type: ADME, organism-based; design: dose 1 mg/kg, time < 24 hr, route oral; settings: in vivo; outline: as §3
[23] = Oral bioavailability in rat at 1 mg/kg; type: ADME, organism-based; settings: in vivo

| Compound | CLhep predicted [1] [mL/min/kg] | logD [2] | solubility kinetic [3] [µM] | IC50 [4] [nM] | CLhep predicted [5] [mL/min/kg] | other results |
| --- | --- | --- | --- | --- | --- | --- |
| C[C@H]1[C@H](F)C[C@@H](C(=O)NCc2c(F)cnc(-c3cnc(C(F)(F)F)nc3)c2F)N1S(=O)(=O)c1ccc(F)cc1 | 36 | 2.5 | 8 (≈ 4.62 µg/mL) | 328 | 14 |  |
| O=C(NCc1cc(-c2ccc(C(F)(F)F)nc2)ncn1)[C@@H]1C[C@@H](F)CN1S(=O)(=O)c1ccc(F)cc1 | 10 | 2.4 |  | 1200 | 5 |  |
| C[C@H]1[C@H](F)C[C@@H](C(=O)NCc2cc(-c3cnc(C(F)(F)F)nc3)ncc2F)N1S(=O)(=O)c1ccc(F)cc1 | 17 | 2.6 | < 1 | 8 | 10 | fraction unbound [6]: 0.028; AUC(0-t) at 24 h [7]: 39.6 µM·h; IC50 [8]: 36 nM; IC50 [9]: > 20 µM; fraction unbound [10]: 0.02; Vdss (Rattus norvegicus [11]): 7.5 L/kg; Ratio [12]: 1.81; Cmax [13]: 2330 nM; Cmax [14]: 30 nM; AUC(0-t) at 24 h [15]: 32.8 µM·h; IC50 [16]: > 20 µM; t1/2 (Rattus norvegicus [17]): 7.5 h; Cmax [18]: 2510 nM; Ratio [19]: 1.95; inhibition at 10 µM (hERG (KCNH2)): 14.3%; Ratio [20]: 0.02; Papp A→B [21]: 11.2 ×10⁻⁶ cm/s; AUC(0-t) at 24 h [22]: 0.56 µM·h; bioavailability [23]: 12% |
| C[C@H]1[C@H](F)C[C@@H](C(=O)NCc2cc(-c3cnc(C(F)(F)F)nc3)ncc2C#N)N1S(=O)(=O)c1ccc(F)cc1 | 16 |  | 14 (≈ 7.93 µg/mL) | 10 | 9 |  |
| C[C@H]1[C@H](F)C[C@@H](C(=O)NCc2cc(-c3cnc(C(F)(F)F)nc3)c(Cl)cn2)N1S(=O)(=O)c1ccc(F)cc1 | 21 | 2.5 | 8 (≈ 4.61 µg/mL) | 13 | 15 |  |
| C[C@H]1[C@H](F)C[C@@H](C(=O)NCc2cc(-c3cnc(C(F)(F)F)nc3)nc(C3CC3)n2)N1S(=O)(=O)c1ccc(F)cc1 | 22 | 3.8 | < 1 | 5 | 10 |  |
| C[C@H]1[C@H](F)C[C@@H](C(=O)NCc2cc(-c3cnc(C(F)(F)F)nc3)ncn2)N1S(=O)(=O)c1ccc(F)cc1 | 18 | 2.5 | 53 (≈ 28.8 µg/mL) | 64 | 11 |  |
| C[C@H]1[C@H](F)C[C@@H](C(=O)NCc2cc(-c3cnc(C(F)(F)F)nc3)ncc2Cl)N1S(=O)(=O)c1ccc(F)cc1 | 20 |  | < 1 | 5 | 11 |  |
| C[C@H]1CC[C@@H](C(=O)NCc2cc(-c3ccc(C(F)(F)F)nc3)ncn2)N1S(=O)(=O)c1ccc(F)cc1 | 47 | 2.9 |  | 13 | 19 |  |
| O=C(NCc1cc(-c2ccc(C(F)(F)F)nc2)ncn1)[C@@H]1CCN1S(=O)(=O)c1ccc(F)cc1 | 27 | 2.4 |  | 1500 | 10 |  |
| O=C(NCc1cc(-c2ccc(C(F)(F)F)nc2)ncn1)[C@@H]1CCCN1S(=O)(=O)c1ccc(F)cc1 | 43 | 2.7 |  | 154 | 16 |  |
| C[C@H]1[C@H](F)C[C@@H](C(=O)NCc2cc(-c3cnc(C(F)(F)F)nc3)c(C#N)cn2)N1S(=O)(=O)c1ccc(F)cc1 | 25 | 2.3 | 123 (≈ 69.7 µg/mL) | 96 | 17 |  |
| O=C(NCc1cc(-c2ccc(C(F)(F)F)nc2)ncn1)[C@@H]1CCCCN1S(=O)(=O)c1ccc(F)cc1 | 46 | 3.4 |  | 2300 | 18 |  |
| C[C@H]1[C@H](F)C[C@@H](C(=O)NCc2cc(-c3cnc(C(F)(F)F)nc3)ccn2)N1S(=O)(=O)c1ccc(F)cc1 | 18 | 3.3 | 132 (≈ 71.5 µg/mL) |  | 16 |  |
| O=C(NCc1cc(-c2ccc(C(F)(F)F)nc2)ncn1)[C@@H]1C[C@H](F)CN1S(=O)(=O)c1ccc(F)cc1 | 40 | 1.8 |  | 4400 | 7 |  |
| C[C@H]1[C@H](F)C[C@@H](C(=O)NCc2cc(-c3cnc(C(F)(F)F)cn3)ncn2)N1S(=O)(=O)c1ccc(F)cc1 | 18 | 2.3 | 18 (≈ 9.76 µg/mL) |  | 14 |  |
| C[C@H]1[C@H](F)C[C@@H](C(=O)NCc2ccnc(-c3cnc(C(F)(F)F)nc3)c2)N1S(=O)(=O)c1ccc(F)cc1 | 25 | 3 | < 1 |  | 12 |  |
| C[C@@H]1CC[C@@H](C(=O)NCc2cc(-c3ccc(C(F)(F)F)nc3)ncn2)N1S(=O)(=O)c1ccc(F)cc1 | 30 | 4.3 |  | 239 | 19 |  |
| C[C@H]1[C@H](F)C[C@@H](C(=O)NCc2cc(-c3cnc(C(F)(F)F)nc3)c(F)cn2)N1S(=O)(=O)c1ccc(F)cc1 | 18 | 2.6 | 84 (≈ 47 µg/mL) | 33 | 13 |  |
| C[C@H]1[C@H](F)C[C@@H](C(=O)NCc2cc(-c3ccc(C(F)(F)F)nc3)ncn2)N1S(=O)(=O)c1ccc(F)cc1 | 19 | 2.7 | 2 (≈ 1.08 µg/mL) | 179 | 10 |  |
